# Experimental data from ChEMBL document CHEMBL2390933, “A class of pyrrole derivatives endowed with analgesic/anti-inflammatory activity” (Bioorg Med Chem, 2013).
# How the values were obtained:
# [1] = biological target: T1, Prostaglandin G/H synthase 2 (Mus musculus, UniProt Q05769); assay: Inhibition of COX2 in mouse J774 cells assessed as inhibition of LPS-induced PGE2 production by radioimmunoassay; type: cell-based
# T1 sequence (Q05769 whole entry): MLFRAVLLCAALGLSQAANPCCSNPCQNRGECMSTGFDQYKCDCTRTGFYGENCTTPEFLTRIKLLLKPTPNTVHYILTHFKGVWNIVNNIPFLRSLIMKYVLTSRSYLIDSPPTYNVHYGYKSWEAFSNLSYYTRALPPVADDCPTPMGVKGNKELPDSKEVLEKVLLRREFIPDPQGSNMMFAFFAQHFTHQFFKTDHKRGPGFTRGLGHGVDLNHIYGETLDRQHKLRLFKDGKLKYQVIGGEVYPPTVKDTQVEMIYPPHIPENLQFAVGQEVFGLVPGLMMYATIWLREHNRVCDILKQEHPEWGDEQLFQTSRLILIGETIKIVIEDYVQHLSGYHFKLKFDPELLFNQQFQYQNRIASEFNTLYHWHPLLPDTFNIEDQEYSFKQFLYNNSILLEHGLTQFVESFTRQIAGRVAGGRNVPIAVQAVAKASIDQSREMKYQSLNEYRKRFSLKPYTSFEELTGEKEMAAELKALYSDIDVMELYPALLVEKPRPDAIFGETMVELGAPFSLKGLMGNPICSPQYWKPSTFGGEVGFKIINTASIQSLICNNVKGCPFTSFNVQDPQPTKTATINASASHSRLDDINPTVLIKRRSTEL
# [2] = test system: Mus musculus; assay: Analgesic activity in Swiss albino mouse inflammatory pain model assessed as inhibition of acetic acid-induced writhing at 5 mg/kg, po administered 30 mins prior to acetic acid challenge relative to vehicle-treated control; type: functional
# How it was run: (§1)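 Male Swiss albino mice (23–25 g), standard diet, water ad libitum, 23 ± 1 °C, 12 h light/dark cycle, randomised into groups. Compound or vehicle (suspended in 1% carboxymethylcellulose) given orally 30 min before ip 0.6% acetic acid. Writhes counted starting 5 min after injection. Reported as writhe count and % reduction versus vehicle-treated mice. Mean of 10 mice per group.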
# [3] = test system: Mus musculus; assay: Analgesic activity in Swiss albino mouse inflammatory pain model assessed as inhibition of acetic acid-induced writhing at 40 mg/kg, po administered 30 mins prior to acetic acid challenge relative to vehicle-treated control; type: functional; how it was run: as §1
# [4] = test system: Mus musculus; assay: Analgesic activity in Swiss albino mouse inflammatory pain model assessed as inhibition of acetic acid-induced writhing at 10 mg/kg, po administered 30 mins prior to acetic acid challenge relative to vehicle-treated control; type: functional; how it was run: as §1
# [5] = test system: J774; assay: Selectivity index, ratio of IC50 for COX1 in mouse J774 cells to IC50 for COX2 in mouse J774 cells; type: cell-based
# [6] = biological target: T2, Prostaglandin G/H synthase 1 (Mus musculus, UniProt P22437); assay: Inhibition of COX1 in mouse J774 cells using arachidonic acid as substrate assessed as inhibition of PGE2 production incubated for 15 mins prior to substrate addition measured after 30 mins by radioimmunoassay; type: cell-based
# T2 sequence (P22437 whole entry): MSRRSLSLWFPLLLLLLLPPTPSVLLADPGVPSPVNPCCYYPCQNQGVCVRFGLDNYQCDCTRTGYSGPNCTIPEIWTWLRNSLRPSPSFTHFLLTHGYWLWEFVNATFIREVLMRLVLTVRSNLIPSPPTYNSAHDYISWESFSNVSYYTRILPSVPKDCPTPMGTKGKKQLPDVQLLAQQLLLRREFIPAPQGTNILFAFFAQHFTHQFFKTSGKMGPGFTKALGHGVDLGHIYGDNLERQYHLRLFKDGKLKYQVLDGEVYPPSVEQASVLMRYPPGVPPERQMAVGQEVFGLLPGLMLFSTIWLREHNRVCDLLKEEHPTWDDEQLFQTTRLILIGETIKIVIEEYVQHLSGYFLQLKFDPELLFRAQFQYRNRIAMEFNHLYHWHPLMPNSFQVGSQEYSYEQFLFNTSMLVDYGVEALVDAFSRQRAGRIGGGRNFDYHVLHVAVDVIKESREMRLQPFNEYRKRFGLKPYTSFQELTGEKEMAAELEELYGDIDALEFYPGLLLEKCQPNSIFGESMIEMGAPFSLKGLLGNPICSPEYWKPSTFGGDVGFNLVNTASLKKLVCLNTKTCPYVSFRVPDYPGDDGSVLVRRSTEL
# How it was run: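 J774 cells allowed to adhere 2 h at 37 °C, 5% CO2; medium swapped for FBS-free medium just before use. Pre-treatment with compounds (0.01–10 µM) for 15 min, then 30 min at 37 °C with 15 µM arachidonic acid to activate constitutive COX-1. Supernatant PGE2 by RIA; triplicate wells, mean of three experiments as % inhibition vs control; IC50 from sigmoidal variable-slope fit.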
# [7] = test system: Mus musculus; assay: Analgesic activity in Swiss albino mouse inflammatory pain model assessed as inhibition of acetic acid-induced writhing at 20 mg/kg, po administered 30 mins prior to acetic acid challenge relative to vehicle-treated control; type: functional; how it was run: as §1
# [8] = biological target: T3, Prostaglandin G/H synthase 2 (Homo sapiens, UniProt P35354); design: species or system Blood
# T3 sequence (P35354 whole entry): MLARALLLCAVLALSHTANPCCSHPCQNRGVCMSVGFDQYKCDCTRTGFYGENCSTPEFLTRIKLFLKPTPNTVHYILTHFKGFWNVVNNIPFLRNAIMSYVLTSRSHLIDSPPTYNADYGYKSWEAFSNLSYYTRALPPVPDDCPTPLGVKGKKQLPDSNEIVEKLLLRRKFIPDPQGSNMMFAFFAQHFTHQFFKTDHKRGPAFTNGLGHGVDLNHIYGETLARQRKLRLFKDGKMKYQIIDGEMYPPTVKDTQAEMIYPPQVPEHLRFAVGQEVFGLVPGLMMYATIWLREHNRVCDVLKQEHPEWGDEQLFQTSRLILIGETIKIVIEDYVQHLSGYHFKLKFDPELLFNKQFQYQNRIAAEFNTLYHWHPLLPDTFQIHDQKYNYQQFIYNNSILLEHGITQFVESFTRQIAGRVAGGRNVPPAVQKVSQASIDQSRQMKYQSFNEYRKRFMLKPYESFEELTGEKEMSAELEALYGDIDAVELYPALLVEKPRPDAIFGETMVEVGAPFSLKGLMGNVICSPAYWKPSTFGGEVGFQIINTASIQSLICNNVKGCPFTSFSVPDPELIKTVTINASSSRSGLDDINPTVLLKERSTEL
# [9] = biological target: Prostaglandin G/H synthase 1 (Homo sapiens, UniProt P23219); type: tissue-based, Blood
# Chain of Prostaglandin G/H synthase 1 (Homo sapiens, UniProt P23219) (P23219 whole entry): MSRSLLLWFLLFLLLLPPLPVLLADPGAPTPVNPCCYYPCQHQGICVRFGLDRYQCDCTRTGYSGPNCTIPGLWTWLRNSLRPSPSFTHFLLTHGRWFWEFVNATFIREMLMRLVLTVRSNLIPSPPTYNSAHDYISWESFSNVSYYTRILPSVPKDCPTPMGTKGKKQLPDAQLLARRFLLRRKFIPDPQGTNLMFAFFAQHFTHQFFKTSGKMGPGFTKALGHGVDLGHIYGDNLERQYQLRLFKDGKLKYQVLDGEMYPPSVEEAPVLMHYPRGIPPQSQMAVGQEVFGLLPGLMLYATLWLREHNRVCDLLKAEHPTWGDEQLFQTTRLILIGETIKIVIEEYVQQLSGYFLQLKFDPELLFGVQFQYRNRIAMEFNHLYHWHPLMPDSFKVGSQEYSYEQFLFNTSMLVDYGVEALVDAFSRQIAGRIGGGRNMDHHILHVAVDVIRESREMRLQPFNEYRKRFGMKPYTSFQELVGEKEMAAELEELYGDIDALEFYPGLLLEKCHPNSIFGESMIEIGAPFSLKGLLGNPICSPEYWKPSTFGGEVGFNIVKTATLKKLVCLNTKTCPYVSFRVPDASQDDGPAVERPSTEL
# [10] = organism: Homo sapiens; assay: Selectivity ratio of IC50 for platelet COX1 in human whole blood to IC50 for monocyte COX2 in human whole blood; type: tissue-based
# [11] = test system: Mus musculus; assay: Analgesic activity in Swiss albino mouse inflammatory pain model assessed as inhibition of acetic acid-induced writhing at 1 mg/kg, po administered 30 mins prior to acetic acid challenge relative to vehicle-treated control; type: functional; how it was run: as §1
# [12] = biological target: T4, Prostaglandin G/H synthase 2 (Mus musculus) (UniProt Q05769); assay: Ratio of celecoxib IC50 to compound IC50 for COX2 in mouse J774 cells; type: cell-based
# T4 sequence (whole entry): T1 sequence (Q05769 whole entry)
# How it was run: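 The COX-2 IC50 was measured in J774 cells stimulated 24 h with E. coli LPS (10 µg/mL) with or without compound (0.01–10 µM). Supernatant PGE2 by RIA; triplicate wells, mean of three experiments; IC50 from a sigmoidal variable-slope fit. Celecoxib served as the reference for the index.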
Structure (SMILES),IC50 [1] [µM],inhibition in vivo at 5 mg/kg [2] [%],inhibition in vivo at 40 mg/kg [3] [%],inhibition in vivo at 10 mg/kg [4] [%],Ratio IC50 [5],IC50 [6] [µM],inhibition in vivo at 20 mg/kg [7] [%],IC50 [8] [µM],IC50 [9] [µM],Ratio IC50 [10],inhibition in vivo at 1 mg/kg [11] [%],Ratio IC50 [12]
Cc1c(/C=N\O)cc(-c2ccc(S(C)(=O)=O)cc2)n1-c1ccccc1,0.19,13,57,27,> 52.6,> 10,53,–,–,–,–,–
Cc1c(/C=N\O)cc(-c2ccc(S(C)(=O)=O)cc2)n1-c1ccc(F)c(F)c1,0.16,10,–,19,> 62.5,> 10,27,17.3,161,9.3,–,–
Cc1c(/C=N\O)cc(-c2ccc(S(C)(=O)=O)cc2)n1-c1ccc(F)cc1,0.36,2,47,36,> 27.8,> 10,41,–,–,–,–,–
Cc1c(C#N)cc(-c2ccc(S(C)(=O)=O)cc2)n1-c1ccc(F)cc1,–,5,45,36,–,> 10,33,–,–,–,–,–
Cc1c(C=O)cc(-c2ccc(S(C)(=O)=O)cc2)n1-c1ccc(F)c(F)c1,0.07,50,60,53,> 143,> 10,52,14.8,71.4,4.8,36,–
Cc1c(C#N)cc(-c2ccc(S(C)(=O)=O)cc2)n1-c1ccc(F)c(F)c1,0.0022,8,57,19,> 454,> 10,38,–,–,–,–,36
Cc1ccc(-c2cc(C(F)(F)F)nn2-c2ccc(S(N)(=O)=O)cc2)cc1 [CELECOXIB],–,50,69,57,–,–,58,–,–,–,42,–
Cc1c(C#N)cc(-c2ccc(S(C)(=O)=O)cc2)n1-c1ccccc1,0.36,–,59,28,> 27.8,> 10,42,–,–,–,–,–
Cc1c(C=O)cc(-c2ccc(S(C)(=O)=O)cc2)n1-c1cccc(F)c1,0.0095,–,–,39,> 1050,> 10,44,–,–,–,–,8
Cc1c(C=O)cc(-c2ccc(S(C)(=O)=O)cc2)n1-c1ccc(F)cc1,–,5,31,–,–,> 10,30,–,–,–,–,–
Cc1c(C#N)cc(-c2ccc(S(C)(=O)=O)cc2)n1-c1cccc(F)c1,0.013,21,38,28,> 769,> 10,33,1.3,50.5,38.8,–,–
Cc1c(C=O)cc(-c2ccc(S(C)(=O)=O)cc2)n1-c1ccccc1,0.034,–,30,23,> 294,> 10,32,–,–,–,–,–
Cc1c(/C=N\O)cc(-c2ccc(S(C)(=O)=O)cc2)n1-c1cccc(F)c1,0.44,–,45,32,> 22.7,> 10,42,–,–,–,–,–
